KCNK9 inh: human KCNK9 channel inhibition | HEK293 KCNK9, FluxOR thallium flux fluorescence; stronger effect = lower value | B-score at 10 µM | actives 1.2% (n = 310,000) | Q9NPC2;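 active = ratio B-score over 3 SD below the library mean, with starting fluorescence within 5 SD of its mean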;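 also: negative B-score means less thallium flux so channel inhibition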
KCNQ1 inh: inhibitors of human KCNQ1 potassium channel. AID 2642. B-score at 10 µM. actives 1.3% (n = 310,000). P51787. CHO-K1 KCNQ1, FluxOR thallium flux fluorescence; stronger effect = higher value;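 active = compounds whose thallium flux B-score, printed positive for inhibition, exceeds three library SD while starting fluorescence stays within three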;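 also: channel opened by potassium depolarization with thallium stimulus after 20 min compound exposure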
KCNK3 block: human KCNK3 channel inhibition, primary screen; AID 602410; actives 0.84% (n = 340,000); B-score at 10 µM; CHO-KCNK3 thallium flux, FluxOR fluorescence; stronger effect = lower value;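 active = B-score under library mean minus 4 SD, starting fluorescence ratio at most library mean plus 5 SD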;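 also: more negative B-score means stronger inhibition of thallium flux through KCNK3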
Target sequence (O14649 whole entry, looked up): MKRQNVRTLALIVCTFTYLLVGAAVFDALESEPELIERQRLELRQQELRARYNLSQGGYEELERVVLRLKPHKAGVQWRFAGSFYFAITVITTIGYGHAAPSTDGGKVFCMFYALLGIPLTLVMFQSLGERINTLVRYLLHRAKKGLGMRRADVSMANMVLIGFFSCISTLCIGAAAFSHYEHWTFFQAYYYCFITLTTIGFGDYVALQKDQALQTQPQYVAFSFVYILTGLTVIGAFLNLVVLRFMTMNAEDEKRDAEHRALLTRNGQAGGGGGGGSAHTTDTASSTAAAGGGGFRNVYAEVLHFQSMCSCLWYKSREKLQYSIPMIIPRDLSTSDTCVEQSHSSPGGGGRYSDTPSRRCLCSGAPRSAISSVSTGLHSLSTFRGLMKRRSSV
KCNQ1 pot: potentiators or activators of human KCNQ1 potassium channel; P51787; CHO-K1 KCNQ1, thallium flux FluxOR fluorescence; stronger effect = higher value; B-score at 10 µM; actives 0.35% (n = 310,000);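 active = fluorescence ratio B-score, a plate-corrected score, at least three library SD, with initial intensity B-score within 5 SD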
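assay system = KCNQ1-transfected CHO-K1 cells | medium = assay buffer with matched DMSO | probe or stimulus = depolarizing K+/Tl+ stimulus, K2SO4 and Tl2SO4 each 12.5 mM in 5x stock | dosing = single dose | incubation = dye 90 min, compound 20 min, room temperature | detection = kinetic FluxOR fluorescence, 10 s baseline plus 110 s post-stimulus | evaluation = ratio B score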
hERG protect: compounds protecting human hERG from proarrhythmic drug block; Q12809; activation (rescue from dofetilide block), less the hit threshold, % at 10 µM; CHO-hERG, FluxOR thallium flux, dofetilide IC70 present; actives 0.51% (n = 310,000);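 active = activation above the mean of controls blocked by dofetilide plus 5 SD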;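 also: thallium influx through hERG after potassium depolarization seen as dye fluorescence rise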
KCNK3 inh conf: human KCNK3 channel inhibition, confirmation assay | shares compounds with KCNK3 block | CHO-KCNK3 thallium flux, FluxOR fluorescence; 0% buffer, 100% carvedilol maximal block | ratio percent of control, % at 10 µM | actives 99% (n = 2,400) | AID 651638;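 active = ratio percent of control, averaged over triplicates, above buffer control mean plus 5 SD, cut at about 64% in these data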;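 also: ratio is the fluorescence rise from min to max over baseline after thallium stimulus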
KCNK3 uninduced: activity in cells without induced KCNK3 expression; AID 651747; non-induced KCNK3 parental cells, FluxOR thallium flux; stronger effect = lower value; thallium flux ratio (lower = more inhibition) at 10 µM; shares compounds with KCNK3 block; actives 40% (n = 2,400);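 active = thallium flux ratio, averaged over three wells, more than 5 SD below the buffer control mean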;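 also: host cells are CHO cells without KCNK3 induction; ratio is peak minus trough fluorescence over baseline then normalized to buffer controls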
The depositor's hits bear a star; i = inactive; · = no result shown. This is a sample that favours compounds with a hit; in the whole collection about 3.1% have one here.

SMILES | KCNK9 inh | KCNQ1 inh | KCNK3 block | KCNQ1 pot | hERG protect | KCNK3 inh conf | KCNK3 uninduced
CS(=O)(=O)N(CC(=O)Nc1cccc([N+](=O)[O-])c1)c1ccccc1 | i | i | i | i | -10 | · | ·
CC(C)CC(=O)Nc1cccc(-c2nc3ccccc3[nH]2)c1 | i | i | -11* | i | -20 | 124* | 0.12*
CCOc1cc(C2C(C(=O)OC)=C(C)N=C3SC(C)C(=O)N32)ccc1OC(C)=O (stereo unspecified) | i | i | i | i | -3 | · | ·
O=[N+]([O-])c1ccc(C2=NN(CCO)C(=Nc3ccc(OC(F)(F)F)cc3)SC2)cc1 | i | i | -10* | i | -9 | 131* | i
Cc1ccc(Cl)c(OCC(=O)Nc2ccccc2N2CCCCC2)c1 | i | i | -10* | i | -14 | 123* | 0.15*
CCCCN(C(=O)CSCc1c(C)noc1C)c1c(N)n(CCCC)c(=O)[nH]c1=O | i | i | i | i | -8 | · | ·
CCn1c(=S)sc2c(=O)n(CC(=O)Nc3ccccc3C(F)(F)F)c(C)nc21 | i | i | i | i | -5 | · | ·
CCOc1ccccc1N1CCN(C(=O)c2c(Cl)cnn2C)CC1 | i | i | i | i | -6 | · | ·
CCOC(=O)c1nc(C)nc(Sc2n[nH]c(-c3cc(C(F)(F)F)cc(C(F)(F)F)c3)n2)c1C | i | 6* | -9.4* | i | -11 | 102* | 0.12*
COc1ccc(OC)c(-c2csc(NC(=O)Cc3ccc(F)cc3)n2)c1 | i | i | -11* | i | -3 | 114* | i
CCc1cccc(NC(=O)c2cccc3c2C(=O)N(C2CCCCC2)C3)c1 | i | i | -8.7* | i | -8 | 78* | i
O=C(NNC(=O)c1cc(-c2ccccc2)nc2ccccc12)Nc1cccc(Cl)c1 | i | 13* | -9.9* | i | -22 | 115* | i
O=C(CN1C(=O)C2CC=CCC2C1=O)Nc1nc(-c2ccc(F)c(F)c2)cs1 (stereo unspecified) | · | · | i | · | · | · | ·
COc1ccc(CN(C)C(C)C(=O)Nc2cccc3ccccc23)cc1 (stereo unspecified) | i | i | -9.7* | i | -11 | 121* | 0.16*
CC1=CC2=NC(=O)/C(=C\c3cccn3CCOc3ccccc3C)C(=N)N2O1 | i | i | -8.9* | i | -6 | 115* | 0.16*
COc1ccc(OC)c(-c2cc(C(=O)Nc3ccccc3C(N)=O)c3ccccc3n2)c1 | i | i | -9.3* | i | -18 | 111* | 0.14*
CCS(=O)(=O)N1CCCC(C(=O)NCCCOC(C)C)C1 (stereo unspecified) | i | i | i | i | 0 | · | ·
COc1ccccc1NC(=O)CNC(c1ccccc1)c1ccccc1 | i | i | i | i | -8 | · | ·
c1ccc2c(-c3[nH]ncc3CNCCCn3ncc4ccccc43)cccc2c1 | i | i | -10* | i | -17 | 79* | i
O=C(c1ccccc1)c1nn(-c2cccc(Cl)c2)c2nc(-c3ccccc3)cc(=O)n12 | i | i | -21* | i | -8 | 118* | 0.15*
Cc1nn(-c2ccccc2)c(C)c1/C=N/NC(=O)c1cc(-c2cccs2)[nH]n1 | i | i | i | i | -8 | · | ·
COc1ccccc1OCC(=O)NNC(=O)C1CCN(c2ncnc3sc(C)c(C)c23)CC1 | · | · | i | · | · | · | ·
CCN1C(=O)c2cccc3c(Cl)ccc(c23)C1=O | i | i | i | i | -5 | · | ·
Cc1c(N2CCCC2)cc2c(c1NC(=O)c1ccccc1Cl)C(C)(C)CC2(C)C | i | i | -9.3* | i | -9 | 114* | 0.13*
COc1ccccc1NC(=O)CSc1n[nH]c(Cc2ccccc2)n1 | i | i | i | i | -10 | · | ·
SMILES | KCNK9 inh | KCNQ1 inh | KCNK3 block | KCNQ1 pot | hERG protect | KCNK3 inh conf | KCNK3 uninduced
CC(C)(C)C(=O)Nc1cccc(-c2nc3ccccc3[nH]2)c1 | i | i | -11* | i | -16 | 93* | i
O=C(NCCc1nc2ccc(Cl)cc2[nH]1)C1CCC(=O)N(Cc2cccc(F)c2)C1 (stereo unspecified) | i | i | i | i | -4 | · | ·
CC(=O)NC(CC(=O)Nc1nc(-c2ccc(N(C)S(C)(=O)=O)cc2)cs1)c1ccccc1 (stereo unspecified) | i | i | -10* | i | -14 | 59* | i
O=C(COC(=O)c1ccc(S(=O)(=O)N2CCCCC2)cc1)Nc1ccccc1 | · | · | i | · | · | · | ·
O=C(C1CC(c2ccccc2O)=NO1)N1CCc2ccccc2C1 (stereo unspecified) | i | i | -9* | i | -3 | 99* | i
Cc1cc(C)c(C#N)c(N2CCN(CCOc3ccc(Cl)cc3)CC2)n1 | i | i | i | i | -13 | · | ·
O=C(Nc1ccccn1)c1ccc(S(=O)(=O)N2CCCCCC2)cc1 | i | i | i | i | -7 | · | ·
